# Measurements reported in ChEMBL document CHEMBL1140929, “Synthesis and evaluation of 18F-labeled 2-phenylbenzothiazoles as positron emission tomography imaging agents for amyloid plaques in Alzheimer's disease” (J Med Chem, 2009).
# How the values were obtained:
# [1] = tested on: Blood; experiment: Biodistribution in NMRI mouse blood at 3.7 MBq/mL, iv after 2 mins by gamma counting; type: ADME, organism-based; details: in vivo
# Method in brief: (§1)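 Male NMRI mice (30-40 g) anaesthetised with 0.1 mL ip Hypnorm (fentanyl citrate 63 µg/mL, fluanisone 2 mg/mL). Each received 0.1 mL of HPLC-purified 18F tracer, diluted in 0.9% NaCl to 3.7 MBq/mL (ethanol ≤10%, THF ≤0.02%), via tail vein. Killed by decapitation at 2 or 60 min; blood and organs weighed and γ-counted. Background-corrected, expressed as %ID or %ID/g.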
# [2] = tested on: Liver; experiment: Biodistribution in NMRI mouse liver at 3.7 MBq/mL, iv after 2 mins by gamma counting; type: ADME, organism-based; details: in vivo; method in brief: as §1
# [3] = tested on: Cerebellum; experiment: Biodistribution in NMRI mouse cerebellum at 3.7 MBq/mL, iv after 2 mins by gamma counting; type: ADME, organism-based; details: in vivo; method in brief: as §1
# [4] = tested on: Lung; experiment: Biodistribution in NMRI mouse lung assessed per gram of tissue at 3.7 MBq/mL, iv after 60 mins by gamma counting; type: ADME, organism-based; details: in vivo, 1 h; method in brief: as §1
# [5] = tested on: Heart; experiment: Biodistribution in NMRI mouse heart at 3.7 MBq/mL, iv after 60 mins by gamma counting; type: ADME, organism-based; details: in vivo, 1 h; method in brief: as §1
# [6] = tested on: Blood; experiment: Biodistribution in NMRI mouse blood assessed per gram of tissue at 3.7 MBq/mL, iv after 2 mins by gamma counting; type: ADME, organism-based; details: in vivo; method in brief: as §1
# [7] = tested on: Blood; experiment: Biodistribution in NMRI mouse blood assessed per gram of tissue at 3.7 MBq/mL, iv after 60 mins by gamma counting; type: ADME, organism-based; details: in vivo, 1 h; method in brief: as §1
# [8] = Biodistribution in NMRI mouse urine at 3.7 MBq/mL, iv after 2 mins by gamma counting; type: ADME, organism-based; details: in vivo; method in brief: as §1
# [9] = tested on: Kidney; experiment: Biodistribution in NMRI mouse kidney assessed per gram of tissue at 3.7 MBq/mL, iv after 2 mins by gamma counting; type: ADME, organism-based; details: in vivo; method in brief: as §1
# [10] = tested on: Intestine; experiment: Biodistribution in NMRI mouse intestine at 3.7 MBq/mL, iv after 2 mins by gamma counting; type: ADME, organism-based; details: in vivo; method in brief: as §1
# [11] = tested on: Heart; experiment: Biodistribution in NMRI mouse heart assessed per gram of tissue at 3.7 MBq/mL, iv after 2 mins by gamma counting; type: ADME, organism-based; details: in vivo; method in brief: as §1
# [12] = tested on: Kidney; experiment: Biodistribution in NMRI mouse kidney at 3.7 MBq/mL, iv after 60 mins by gamma counting; type: ADME, organism-based; details: in vivo, 1 h; method in brief: as §1
# [13] = Biodistribution in NMRI mouse cerebrum at 3.7 MBq/mL, iv after 60 mins by gamma counting; type: ADME, organism-based; details: in vivo, 1 h; method in brief: as §1
# [14] = tested on: Cerebellum; experiment: Biodistribution in NMRI mouse cerebellum at 3.7 MBq/mL, iv after 60 mins by gamma counting; type: ADME, organism-based; details: in vivo, 1 h; method in brief: as §1
# [15] = tested on: Blood; experiment: Biodistribution in NMRI mouse blood at 3.7 MBq/mL, iv after 60 mins by gamma counting; type: ADME, organism-based; details: in vivo, 1 h; method in brief: as §1
# [16] = tested on: Heart; experiment: Biodistribution in NMRI mouse heart assessed per gram of tissue at 3.7 MBq/mL, iv after 60 mins by gamma counting; type: ADME, organism-based; details: in vivo, 1 h; method in brief: as §1
# [17] = tested on: Stomach; experiment: Biodistribution in NMRI mouse stomach at 3.7 MBq/mL, iv after 60 mins by gamma counting; type: ADME, organism-based; details: in vivo, 1 h; method in brief: as §1
# [18] = tested on: Intestine; experiment: Biodistribution in NMRI mouse intestine at 3.7 MBq/mL, iv after 60 mins by gamma counting; type: ADME, organism-based; details: in vivo, 1 h; method in brief: as §1
# [19] = tested on: Lung; experiment: Biodistribution in NMRI mouse lung at 3.7 MBq/mL, iv after 60 mins by gamma counting; type: ADME, organism-based; details: in vivo, 1 h; method in brief: as §1
# [20] = tested on: Cerebellum; experiment: Biodistribution in NMRI mouse cerebellum assessed per gram of tissue at 3.7 MBq/mL, iv after 2 mins by gamma counting; type: ADME, organism-based; details: in vivo; method in brief: as §1
# [21] = tested on: Lung; experiment: Biodistribution in NMRI mouse lung at 3.7 MBq/mL, iv after 2 mins by gamma counting; type: ADME, organism-based; details: in vivo
# [22] = Biodistribution in NMRI mouse urine at 3.7 MBq/mL, iv after 60 mins by gamma counting; type: ADME, organism-based; details: in vivo, 1 h; method in brief: as §1
# [23] = Biodistribution in NMRI mouse cerebrum assessed per gram of tissue at 3.7 MBq/mL, iv after 2 mins by gamma counting; type: ADME, organism-based; details: in vivo; method in brief: as §1
# [24] = tested on: Liver; experiment: Biodistribution in NMRI mouse liver assessed per gram of tissue at 3.7 MBq/mL, iv after 60 mins by gamma counting; type: ADME, organism-based; details: in vivo, 1 h; method in brief: as §1
# [25] = tested on: Kidney; experiment: Biodistribution in NMRI mouse kidney assessed per gram of tissue at 3.7 MBq/mL, iv after 60 mins by gamma counting; type: ADME, organism-based; details: in vivo, 1 h; method in brief: as §1
# [26] = tested on: Liver; experiment: Biodistribution in NMRI mouse liver at 3.7 MBq/mL, iv after 60 mins by gamma counting; type: ADME, organism-based; details: in vivo, 1 h; method in brief: as §1
# [27] = Biodistribution in NMRI mouse cerebrum assessed per gram of tissue at 3.7 MBq/mL, iv after 60 mins by gamma counting; type: ADME, organism-based; details: in vivo, 1 h; method in brief: as §1
# [28] = tested on: Liver; experiment: Biodistribution in NMRI mouse liver assessed per gram of tissue at 3.7 MBq/mL, iv after 2 mins by gamma counting; type: ADME, organism-based; details: in vivo; method in brief: as §1
# [29] = tested on: Lung; experiment: Biodistribution in NMRI mouse lung assessed per gram of tissue at 3.7 MBq/mL, iv after 2 mins by gamma counting; type: ADME, organism-based; details: in vivo; method in brief: as §1
# [30] = Biodistribution in NMRI mouse spleen/pancreas assessed per gram of tissue at 3.7 MBq/mL, iv after 2 mins by gamma counting; type: ADME, organism-based; details: in vivo; method in brief: as §1
# [31] = tested on: Stomach; experiment: Biodistribution in NMRI mouse stomach at 3.7 MBq/mL, iv after 2 mins by gamma counting; type: ADME, organism-based; details: in vivo; method in brief: as §1
# [32] = Biodistribution in NMRI mouse spleen/pancreas assessed per gram of tissue at 3.7 MBq/mL, iv after 60 mins by gamma counting; type: ADME, organism-based; details: in vivo, 1 h; method in brief: as §1
# [33] = tested on: Heart; experiment: Biodistribution in NMRI mouse heart at 3.7 MBq/mL, iv after 2 mins by gamma counting; type: ADME, organism-based; details: in vivo; method in brief: as §1
# [34] = tested on: Cerebellum; experiment: Biodistribution in NMRI mouse cerebellum assessed per gram of tissue at 3.7 MBq/mL, iv after 60 mins by gamma counting; type: ADME, organism-based; details: in vivo, 1 h; method in brief: as §1
# [35] = Biodistribution in NMRI mouse spleen/pancreas at 3.7 MBq/mL, iv after 60 mins by gamma counting; type: ADME, organism-based; details: in vivo, 1 h; method in brief: as §1
# [36] = Biodistribution in NMRI mouse spleen/pancreas at 3.7 MBq/mL, iv after 2 mins by gamma counting; type: ADME, organism-based; details: in vivo; method in brief: as §1
# [37] = Biodistribution in NMRI mouse cerebrum at 3.7 MBq/mL, iv after 2 mins by gamma counting; type: ADME, organism-based; details: in vivo; method in brief: as §1
# [38] = target: Amyloid-beta precursor protein (Homo sapiens, UniProt P05067); experiment: Displacement of [125I]IMPY from beta-amyloid plaques in Alzheimer's disease patient brain homogenate; type: tissue-based
# Sequence of Amyloid-beta precursor protein (P05067 whole entry): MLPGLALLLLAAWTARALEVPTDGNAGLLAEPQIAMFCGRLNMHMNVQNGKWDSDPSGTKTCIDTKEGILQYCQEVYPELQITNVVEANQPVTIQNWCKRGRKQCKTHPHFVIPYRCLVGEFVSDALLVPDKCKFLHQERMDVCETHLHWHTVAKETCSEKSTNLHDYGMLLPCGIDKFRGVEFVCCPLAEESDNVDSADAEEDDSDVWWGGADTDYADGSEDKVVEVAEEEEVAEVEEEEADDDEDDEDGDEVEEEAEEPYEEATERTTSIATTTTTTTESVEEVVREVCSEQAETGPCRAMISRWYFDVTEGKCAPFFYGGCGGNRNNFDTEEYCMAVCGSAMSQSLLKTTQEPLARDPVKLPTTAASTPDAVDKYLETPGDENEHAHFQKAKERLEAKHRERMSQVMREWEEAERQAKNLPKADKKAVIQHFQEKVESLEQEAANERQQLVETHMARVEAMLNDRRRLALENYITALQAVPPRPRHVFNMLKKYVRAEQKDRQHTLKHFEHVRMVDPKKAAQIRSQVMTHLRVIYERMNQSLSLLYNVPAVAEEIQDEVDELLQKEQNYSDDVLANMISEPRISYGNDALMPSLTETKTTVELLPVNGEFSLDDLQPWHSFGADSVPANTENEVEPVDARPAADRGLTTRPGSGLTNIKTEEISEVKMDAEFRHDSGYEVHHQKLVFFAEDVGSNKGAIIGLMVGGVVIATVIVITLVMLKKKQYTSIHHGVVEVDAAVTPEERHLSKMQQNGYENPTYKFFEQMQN
# [39] = tested on: Kidney; experiment: Biodistribution in NMRI mouse kidney at 3.7 MBq/mL, iv after 2 mins by gamma counting; type: ADME, organism-based; details: in vivo; method in brief: as §1
SMILES,Drug uptake [1],Drug uptake [2],Drug uptake [3],Drug uptake [4],Drug uptake [5],Drug uptake [6],Drug uptake [7],Drug uptake [8],Drug uptake [9],Drug uptake [10],Drug uptake [11],Drug uptake [12],Drug uptake [13],Drug uptake [14],Drug uptake [15],Drug uptake [16],Drug uptake [17],Drug uptake [18],Drug uptake [19],Ki [38],also measured
Cc1ccc2nc(-c3ccc([18F])cc3)sc2c1,5.7 %ID,24.8 %ID,0.42 %ID,1.3 % ID/g,0.1 %ID,2.2 % ID/g,1.1 % ID/g,0.2 %ID,9.3 % ID/g,8.9 %ID,5.4 % ID/g,2.3 %ID,0.07 %ID,0.04 %ID,2.8 %ID,0.5 % ID/g,1.1 %ID,19.3 %ID,0.3 %ID,,Drug uptake [20]: 5.99 % ID/g; Drug uptake [21]: 3.6 %ID; Drug uptake [22]: 5.8 %ID; Drug uptake [23]: 5.33 % ID/g; Drug uptake [24]: 24.6 % ID/g; Drug uptake [25]: 3.6 % ID/g; Drug uptake [26]: 51.8 %ID; Drug uptake [27]: 0.27 % ID/g; Drug uptake [28]: 12 % ID/g; Drug uptake [29]: 14.4 % ID/g; Drug uptake [30]: 4 % ID/g; Drug uptake [31]: 1.3 %ID; Drug uptake [32]: 0.4 % ID/g; Drug uptake [33]: 0.9 %ID; Drug uptake [34]: 0.39 % ID/g; Drug uptake [35]: 0.1 %ID; Drug uptake [36]: 1.3 %ID; Drug uptake [37]: 1.62 %ID
COc1ccc2nc(-c3ccc(F)cc3)sc2c1,,,,,,,,,,,,,,,,,,,,2.2 nM,
Oc1ccc2nc(-c3ccc(F)cc3)sc2c1,,,,,,,,,,,,,,,,,,,,22.5 nM,
Oc1cc(O)c2sc(-c3ccc(F)cc3)nc2c1,,,,,,,,,,,,,,,,,,,,776 nM,
Oc1ccc2nc(-c3ccc([18F])cc3)sc2c1,10 %ID,28.1 %ID,0.55 %ID,5.5 % ID/g,0.1 %ID,4 % ID/g,1.3 % ID/g,0.1 %ID,12.6 % ID/g,7.1 %ID,5.8 % ID/g,5.9 %ID,0.16 %ID,0.08 %ID,3.3 %ID,1.3 % ID/g,0.5 %ID,36.7 %ID,1.5 %ID,,Drug uptake [20]: 5.13 % ID/g; Drug uptake [21]: 7.6 %ID; Drug uptake [22]: 11.3 %ID; Drug uptake [23]: 4.7 % ID/g; Drug uptake [24]: 11.9 % ID/g; Drug uptake [25]: 11.8 % ID/g; Drug uptake [26]: 24.6 %ID; Drug uptake [27]: 0.57 % ID/g; Drug uptake [28]: 13.3 % ID/g; Drug uptake [29]: 28.1 % ID/g; Drug uptake [30]: 4 % ID/g; Drug uptake [31]: 1.1 %ID; Drug uptake [32]: 1.8 % ID/g; Drug uptake [33]: 0.9 %ID; Drug uptake [39]: 7 %ID; Drug uptake [34]: 0.76 % ID/g; Drug uptake [35]: 0.5 %ID; Drug uptake [36]: 1.2 %ID; Drug uptake [37]: 1.35 %ID
O=C(O)c1ccc2nc(-c3ccc(F)cc3)sc2c1,,,,,,,,,,,,,,,,,,,,> 4000 nM,
Cc1ccc2nc(-c3ccc(F)cc3)sc2c1,,,,,,,,,,,,,,,,,,,,5.7 nM,
COc1ccc2nc(-c3ccc([18F])cc3)sc2c1,4.9 %ID,19.9 %ID,0.56 %ID,2.1 % ID/g,0.1 %ID,2 % ID/g,1.7 % ID/g,0.2 %ID,13.9 % ID/g,8.4 %ID,3.9 % ID/g,9.4 %ID,0.13 %ID,0.07 %ID,4.4 %ID,0.6 % ID/g,1.2 %ID,34.3 %ID,0.6 %ID,,Drug uptake [20]: 5.12 % ID/g; Drug uptake [22]: 16.9 %ID; Drug uptake [23]: 5.1 % ID/g; Drug uptake [24]: 6.7 % ID/g; Drug uptake [25]: 14.2 % ID/g; Drug uptake [26]: 13.6 %ID; Drug uptake [27]: 0.43 % ID/g; Drug uptake [28]: 9.9 % ID/g; Drug uptake [29]: 9.9 % ID/g; Drug uptake [30]: 4.1 % ID/g; Drug uptake [31]: 1.1 %ID; Drug uptake [32]: 0.4 % ID/g; Drug uptake [33]: 0.8 %ID; Drug uptake [39]: 8.6 %ID; Drug uptake [34]: 0.68 % ID/g; Drug uptake [35]: 0.2 %ID; Drug uptake [36]: 1.3 %ID; Drug uptake [37]: 1.57 %ID
